Experimental data from ChEMBL document CHEMBL4831539, “Withanolide-Type Steroids from Physalis nicandroides Inhibit HIV Transcription” (J Nat Prod, 2021).

Experiments:
[1] = tested on: Human immunodeficiency virus; test: Antiviral activity against VSV envelope pseudotyped HIV infected in MT2 cells assessed as luminescence measured after 48 hrs by viral entry evaluation assay; assay type: functional, organism-based; details: Human immunodeficiency virus 1, MT2, 48 h
Summary of the method: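 VSV-G pseudotyped HIV came from 293T cotransfection (calcium phosphate) of envelope-deleted pNL4.3-Luc-RE plus pcDNA3-VSV. MT-2 cells were infected at 100 000 RLUs or 20 ng p24 per well, with base-2 dilutions up to 100 μM, for 48 h at 37 °C, 5% CO2. NL4.3-Ren infections ran in parallel, with an enfuvirtide reference. Luciferase RLUs were read and IC50 obtained by nonlinear regression.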

[2] = Antiviral activity against HIV1 pNL4.3-Luc infected in MT2 cells assessed as luciferase activity measured after 48 hrs by transfection assay; assay type: functional, cell-based; details: Human immunodeficiency virus 1, MT2, 48 h
Summary of the method: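 MT-2 cells were electroporated at 260 V, maximum resistance, with an HIV-1 whole-genome luciferase plasmid (pNL4.3-Luc). They were then treated with base-2 serial dilutions from 0.7 to 100 μM in complete RPMI at 37 °C for 48 h. PMA served as the transactivation reference. Cells were lysed and luciferase RLUs read. IC50 came from nonlinear dose–response regression.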

[3] = Selectivity index, ratio of CC50 for human MT2 cells to IC50 for antiviral activity against VSV envelope pseudotyped HIV infected in MT2 cells by viral entry evaluation assay; assay type: toxicity, cell-based; details: read-out: Selectivity Index
[4] = Selectivity index, ratio of CC50 for human MT2 cells to IC50 for Anti-HIV activity against HIV; assay type: toxicity; details: read-out: Selectivity Index
Summary of the method: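 SI = CC50/IC50. […] CC50 came from mock-infected MT-2 cells under the same conditions, read by CellTiter Glo. Both are means of at least three independent experiments, fitted by nonlinear regression.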

[5] = Selectivity index, ratio of CC50 for human MT2 cells to IC50 for antiviral activity against HIV1 pNL4.3-Luc infected in MT2 cells by transfection assay; assay type: toxicity, cell-based; details: read-out: Selectivity Index

Compound | IC50 [1] | IC50 [2] | selectivity ratio [3] | selectivity ratio [4] | selectivity ratio [5]
enfuvirtide | > 1000 nM | 10 nM | 66.7 |  | 
C=C1C(=O)O[C@@H]([C@@H](C)[C@]2(O)C[C@H](OC(C)=O)[C@]3(O)[C@@H]4C[C@H]5O[C@]56CC=CC(=O)[C@]6(C)[C@H]4CC[C@@]32C)C[C@]1(C)O |  |  |  | > 5.3 | 
CC(=O)O[C@H]1C=C([C@H](C)[C@H]2CC(C)=C(C)C(=O)O2)[C@@]2(C)CC[C@H]3[C@@H](C[C@@H](O)[C@]45C=C[C@H](OO4)C(=O)[C@]35C)[C@@]12O | 3200 nM | 1970 nM | 1.64 |  | 1.02
C[C@H](Cn1cnc2c(N)ncnc21)OCP(=O)(O)O [TENOFOVIR ANHYDROUS] |  |  |  | 333 | 
C=C1C(=O)O[C@@H]([C@@H](C)[C@]2(O)C[C@H](OC(C)=O)[C@]3(O)[C@@H]4C[C@H]5O[C@]56CC=CC(=O)[C@]6(C)[C@H]4CC[C@@]32C)C[C@@]1(C)O |  |  |  | > 8 | 
CC(=O)O[C@H]1C=C([C@H](C)[C@H]2CC(C)=C(C)C(=O)O2)[C@@]2(C)CC[C@H]3[C@@H](C[C@H]4O[C@]45CC=CC(=O)[C@]35C)[C@@]12O |  |  | 2.66 | 10.6 | 
